# Bioassay records: PubChem BioAssay, Broad Institute
# The list is not random: actives were taken first. Their share in the collection is about 1.1%.
# PglD inh – inhibitors of Campylobacter jejuni PglD acetyltransferase; purified PglD enzyme, DTNB colorimetric CoA detection; inhibition, % at 12.5 µM; 0.098% of 360,000 active; in the data active = inhibition above about 16%, passing the limit was not always enough
# CAL PDZ FP-1 – human CAL PDZ-peptide interaction inhibition; 0.02% of 330,000 active; purified CAL PDZ, TMR-peptide fluorescence polarization, 1 h; Q9HD26; inhibition, % at 20 µM;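 active = highest replicate inhibition of at least 40%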;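 also: plate controls were DMSO neutral control wells for no effect and unlabeled competitor peptide control wells for full effect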
#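 material = purified tagged CAL PDZ domain construct (CerCALP) | compound dosing = 20 µM, one dose | times = 1 h at RT | measured by = fluorescence polarization from S- and P-plane intensities, G-factor corrected | read-out = inhibition from polarization loss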
# miR-122 sensor – miR-122 inhibition in Huh7 cells. Huh7 miR-122 Renilla luciferase sensor, 48 h; neutral wells = 0, positive control = 100. activation (reporter increase), % at 12.5 µM. 0.3% of 340,000 active. AID 602342;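 active = mean replicate activation score at least 90 and every replicate individually at or above 90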;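 also: higher luciferase means less miR-122 activity so hits act as miR-122 inhibitors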
# Cneo AK release – Cryptococcus neoformans lysis via adenylate kinase release. AID 651654. 0.2% of 360,000 active. lysis activity, % at 15 µM. C. neoformans lysis, adenylate kinase release luminescence, 4 h; normalised: neutral wells 0, clomiphene wells 100;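 active = mean lysis activity across replicates of at least 80%, whatever share of replicates individually reach that level; inactive = mean lysis activity below 80%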
#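 Assay system: C. neoformans cells. Amount: yeast cell density of 5 × 10^6 cells/mL. Technique: AK luminescence. Buffer or medium: YPD. Times: static 4 h at 37 °C with compound, 1 h detection. Dosing: single-point compound dose. Read-out: lysis from increased AK signal.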
# CAL PDZ FP-2 – blocks peptide binding to the human CAL PDZ domain | purified CAL PDZ, TMR-peptide fluorescence polarization, 1 h | inhibition, % at 24.9 µM | 0.92% of 300,000 active | Q9HD26 | AID 602252;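 active = mean inhibition of at least 30% with at least half of replicates also reaching 30%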;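 also: 0% = DMSO neutral control and 100% = excess unlabeled competitor peptide PRC23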
# The depositor's hits bear a star; / = no result given; + = active, no number; ! = a repeat was not active; [ ] = remark or other dose.
SMILES,PglD inh,CAL PDZ FP-1,miR-122 sensor,Cneo AK release,CAL PDZ FP-2
O=C(c1ccc(F)cc1)N1C[C@H]2[C@@H](c3ccccc31)[C@H](CO)N2C(=O)c1ccccc1,6,/,0[16.7 µM],-3,/
COCC(=O)Nc1ccc2c(c1)[C@H]1C[C@H](CC(=O)NCc3ccccc3OC)O[C@H](CO)[C@H]1O2,-1,/,2[16.7 µM],1,/
CCOC(=O)c1c(Nc2ccc(Cl)cc2)sc(/C=C2\C=Nc3ccccc32)c1O,-5,-1,107*!,-1,-5
Cc1ccc(COc2ccc3c(c2)OCO3)cc1,-7,-1,-9,0,40*
Cc1ccc(N2CCN(S(=O)(=O)c3ccc(-n4cnnn4)cc3)CC2)c(C)c1,0,0,-3,3,79*
COc1ccc(C)cc1NS(=O)(=O)c1cc(C)ccc1C,/,0,87,/,-1
CCc1c(C)nc(SCC(=O)N2CCN(c3ccccc3OC)CC2)[nH]c1=O,/,-2,7,/,-4
O=C(N/N=C/c1cccnc1)c1cccc(F)c1,-2,/,1,1,52*
Cc1ccc(OCC(=O)N2CCN(C(=O)c3cccs3)CC2)cc1,-4,/,-9,2,46*
Cc1ccc(NCc2n[nH]c(=S)n2Cc2ccccc2)cc1Cl,/,-3,/,/,1
COc1ccc(S(=O)(=O)Nc2cc(C)cc(C)n2)c2ccccc12,0,-2,-31,-2,-6
COc1ccc(NC(=O)N(C)C[C@H]2Oc3cc(C#CCN(C)C)ccc3S(=O)(=O)N([C@H](C)CO)C[C@@H]2C)cc1,-3,/,14[16.7 µM],8,/
O=C(NC(=S)Nc1ccc(S(=O)(=O)Nc2nccs2)cc1)c1ccc(F)cc1,/,-2,/,/,54*
Cc1noc(C)c1NC(=O)N(C)C[C@H]1Oc2ccc(NC(=O)C3CC3)cc2CC(=O)N([C@@H](C)CO)C[C@H]1C,-1,/,44[16.7 µM],117*,/
COc1ccc(S(=O)(=O)Nc2ccc3c(c2)CC(=O)N([C@H](C)CO)C[C@H](C)[C@H](CN(C)Cc2ccc(C(=O)Nc4ccccc4N)cc2)O3)cc1,/,/,212*[16.7 µM],/,/
CO[C@H]1CN(C)C(=O)c2cc(NS(=O)(=O)c3ccc(Cl)cc3)ccc2OC[C@@H](C)N(C(=O)NC(C)C)C[C@@H]1C,/,/,-21[16.7 µM],/,/
CCn1c(/C=C/c2ccccc2C)nc2ccccc2c1=O,0,0,14,-1,51*
C[C@@H]1CCCCO[C@@H](CN(C)C(=O)Nc2cccc3ccccc23)[C@@H](C)CN([C@H](C)CO)C(=O)c2cc(NS(=O)(=O)c3ccccc3)ccc2O1,1,/,8[16.7 µM],95*,/
Cc1[nH]c2ccccc2c1C(c1ccccn1)N1CCCC1 (stereo unspecified),/,-1,/,/,0
Cc1ccc(C)c(N(C(=O)Cn2nnc(-c3cccs3)n2)C(C(=O)NC2CCCC2)c2ccncc2)c1 (stereo unspecified),0,0,-4,1,0
CS(=O)(=O)N1N=C(c2ccc(Cl)cc2)CC1c1cccs1 (stereo unspecified),-1,0,126*,1,/
Cc1cc(C(=O)N2CCc3ccccc32)n(-c2ccccc2)n1,0,-1,115*,0,-4
CC(C)(C)n1ncc2c(=O)n(Cc3ccc(Cl)c(Cl)c3)cnc21,/,4,/,/,82*
COc1ccc(CN(C)C[C@@H]2Oc3ccc(NS(=O)(=O)c4ccc(OC)cc4)cc3C(=O)N([C@@H](C)CO)C[C@H]2C)cc1,6,/,0[16.7 µM],44,/
CC(C)NC(=O)N(C)C[C@@H]1OCCCC[C@@H](C)Oc2ccc(NC(=O)c3ccccc3)cc2C(=O)N([C@H](C)CO)C[C@H]1C,3,/,-13[16.7 µM],103*,/
SMILES,PglD inh,CAL PDZ FP-1,miR-122 sensor,Cneo AK release,CAL PDZ FP-2
O=C(Cn1nc(Cc2cccnc2)c2ccccc2c1=O)Nc1cc(F)ccc1F,-5,-1,2,-6,66*
C[C@@H]1CCCCO[C@@H](CN(C)C(=O)Nc2ccccc2)[C@H](C)CN([C@@H](C)CO)C(=O)c2cc(NS(=O)(=O)c3cn(C)cn3)ccc2O1,-2,/,8[16.7 µM],-3,/
O=C(NCC(c1ccco1)N1CCN(c2ccccc2)CC1)C(=O)NC1CCCCC1 (stereo unspecified),4,0,3,-2,36*
O=S(=O)(c1ccc(Br)cc1)N1CCN=C1SCc1cccnc1,/,-1,/,/,45*
O=C1OC(c2ccccc2)(c2ccccc2)c2ccccc21,2,55*,/,4,4
O=C(C[C@@H]1C[C@H]2c3cc(NC(=O)C4CCC4)ccc3O[C@H]2[C@@H](CO)O1)NCc1cccc(F)c1,1,/,5[16.7 µM],-1,/
CCn1c(SCC(=O)Nc2nonc2C)nnc1-c1ccoc1C,/,/,-2,0,-5
NS(=O)(=O)c1cccc(NC(=O)COC(=O)CCC2CCCC2)c1,-2,0,-14,-9,85*
CC(=O)N1CCc2cc(S(=O)(=O)NCC(=O)NCc3ccc(Cl)cc3)ccc21,-1,-1,6,-1,+
COc1cccc(C(=O)Nc2ccc3nc4n(c(=O)c3c2)CCCC4)c1,3,-2,-10,1,63*
O=C(COc1ccc(F)cc1Br)N1CCN(S(=O)(=O)/C=C/c2ccccc2)CC1,-1,-1,2,25,54*
COCC(=O)N(C)C[C@@H]1Oc2ncc(C#Cc3ccccc3)cc2C(=O)N([C@@H](C)CO)C[C@H]1C,2,/,-3[16.7 µM],-2,/
CC1=CC2=C(OC1N(C)C)c1cccc3cccc(c13)C2=O (stereo unspecified),-3,/,-6,-1,39*
Cc1ccc(N(C)C(=O)C2CCCN2S(=O)(=O)c2cccc3nsnc23)cc1 (stereo unspecified),3,1,-2,-3,70*
COc1cccc(CN2[C@@H](CO)[C@@H]3c4ccccc4N(C(=O)c4ccncc4)C[C@@H]32)c1,2,/,12[16.7 µM],51,/
CCOC(=O)N1CCN(C(=O)c2ccc3c(c2)sc2nc(-c4ccc(OC)cc4)cn23)CC1,0,-1,/,0,38*
Cc1ccc(C(C(=O)NC(C)(C)C)N(CC2CCCO2)C(=O)CCC(=O)Nc2ccccn2)cc1 (stereo unspecified),2,0,-7,0,84*
O=C(C(=O)N1CCCc2ccccc21)c1cn(CC(=O)N2CCOCC2)c2ccccc12,5,0,-3,2,5
O=C(CN1CCCC1)Nc1ccccc1C(=O)c1ccccc1,/,-3,-2,/,-5
Cn1cc(CC(=O)Nc2cccc(C#N)c2)c2ccccc21,20,-1,138*,0,-5
O=C(NC1CCCCC1)N1CCN(c2nc(-c3ccccc3)cs2)CC1,-2,-8,-6,8,59*
CC=Cc1ccc2n(c1=O)C[C@H]1[C@H](CO)[C@@H](C(=O)NCC)N(C(=O)c3cccnc3)[C@@H]21 (mixture of isomers),-1,/,-8[16.7 µM],-1,/
